High-throughput results: PubChem, several laboratories
In the library only some 3.7% were active in any assay of this set; here they are far more common.
Exocytosis inh: lytic granule exocytosis inhibition; TALL-104 LAMP-1 surface exposure, flow cytometry; cells stimulated with thapsigargin and PMA; inhibition, % at 10 µM; 360,000 compounds, 0.66% hits; AID 651702;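 active = inhibition above about 55%, limit read from the data; inconclusive = no clear call, values can overlap the other calls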
Myeloid diff 2: myeloid differentiation induction. AID 624256. 360,000 compounds, 1% hits. calls only at 10 µM. ER-HoxA9 myeloid progenitors, lysozyme-GFP differentiation, flow cytometry;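 active = normalized GFP-positive differentiation at or above the plate's own cutoff, the solvent-only control mean plus 3 SD; inconclusive = no clear call, values can overlap the other calls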;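 note: cells exposed to compound for four days before flow analysis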
EBI2 block: blocks human EBI2 receptor beta-arrestin signaling; P32249; EBI2 beta-arrestin recruitment, luminescence, 7a,25-OHC stimulated; inhibition, % at 5 µM; 360,000 compounds, 0.81% hits; in the data active = inhibition above about 38%;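 note: enzyme fragment complementation signal reports receptor beta-arrestin coupling in cells; 0% = agonist plus DMSO wells and 100% = wells without agonist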
Target sequence (P32249 whole entry, looked up, the tested form may be a part): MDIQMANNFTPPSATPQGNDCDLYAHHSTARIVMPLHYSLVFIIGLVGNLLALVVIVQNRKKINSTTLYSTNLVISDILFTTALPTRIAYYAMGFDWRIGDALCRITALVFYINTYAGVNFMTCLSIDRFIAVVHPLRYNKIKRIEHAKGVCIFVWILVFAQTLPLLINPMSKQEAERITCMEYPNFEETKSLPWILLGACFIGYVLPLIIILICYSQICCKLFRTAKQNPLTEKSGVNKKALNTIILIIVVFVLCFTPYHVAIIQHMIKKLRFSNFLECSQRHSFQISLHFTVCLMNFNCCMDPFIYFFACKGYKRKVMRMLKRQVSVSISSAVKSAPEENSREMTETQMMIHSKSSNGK
MC4R ag barr: activates human MC4R beta-arrestin recruitment; P32245; U2OS MC4R beta-arrestin complementation, luminescence; percent of melanotan II response, DMSO zero; activation, % at 8.9 µM; 360,000 compounds, 0.98% hits; AID 540308;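 active = activation above a per-plate cutoff, the mean activation of sample wells on that plate plus 3 SD, cut at about 8% in these data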
MC4R antag cAMP: blocks human MC4R cAMP signaling | P32245 | MC4R-expressing cells, MTII-stimulated cAMP, LANCE TR-FRET | inhibition, % at 6.5 µM | 360,000 compounds, 0.48% hits;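 active = inhibition above its plate's cutoff, the mean of tested wells on that plate plus 3 SD, cut at about 29% in these data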;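 note: 0% = Melanotan II alone and 100% = Melanotan II plus saturating MCL0020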
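Material: human MC4R-expressing U2OS cells. Probe or stimulus: Melanotan II challenge. Dosing: 6.5 µM single dose. Times: 30-min compound, 1-h challenge, 1-h detection, room temperature. Technique: TR-FRET with Eu-cAMP and labeled anti-cAMP, 671 nm. Replication: singlicate.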
EBI2 antag conf: confirmation of human EBI2 receptor antagonists; shares compounds with EBI2 block; inhibition, % at 5 µM; 2,400 compounds, 29% hits; EBI2 beta-arrestin luminescence, 7a,25-OHC antagonism;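 active = inhibition of at least 50%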
EBI2 agonist: counter-screen for EBI2 antagonists: EBI2 agonist activity. EBI2-expressing cells, agonist mode, luminescence, 60 min; 0% vehicle, 100% 7α,25-dihydroxycholesterol control. 2,400 tested, under 10 active. activation, % at 5 µM. AID 652000. shares compounds with EBI2 block;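 active = activation of at least 50%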
bGal counter: inhibits E. coli beta-galactosidase, counter-screen for EBI2 antagonists | shares compounds with EBI2 block | purified beta-galactosidase, luminescent Galacton Star, 15 min | inhibition, % at 5 µM | AID 652176 | 2,400 compounds, 1% hits;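 active = replicate-average signal at least 3 plate SD below neutral wells, shown as high inhibition, flagging enzyme-inhibiting false positives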;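 note: 0% = DMSO wells with enzyme and 100% = wells lacking enzyme; higher means stronger loss of beta-gal luminescence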
* marks the source's active call; other numbers are inactive results.

Screening CCc1ccc(/C=C/C(=O)c2ccc(N3CCOCC3)cc2)cc1 returned Exocytosis inh 0.3, Myeloid diff 2 inactive, EBI2 block 83.1*, MC4R ag barr 0.9, MC4R antag cAMP 8.8, EBI2 antag conf 52.9*, EBI2 agonist 0.4 and bGal counter 3.2.
`COc1ccc(CNC(=O)C2CCN(S(=O)(=O)c3ccc4c(c3)N(C(C)=O)CCO4)CC2)cc1` gave Exocytosis inh -0.4, Myeloid diff 2 inactive, EBI2 block 72.8*, MC4R ag barr 0.9, MC4R antag cAMP 18.8, EBI2 antag conf 46.1, EBI2 agonist 1.0 and bGal counter 3.4.
For CCc1nc2c(OCc3cccc(Cl)c3)cccn2c1N(C)C(=O)C1CC1 the results were Exocytosis inh -2.7, Myeloid diff 2 inactive, EBI2 block 3.6, MC4R ag barr -1.1 and MC4R antag cAMP -14.0.
CC(Oc1ccc2oc3ccccc3c2c1)C(=O)NC12CC3CC(CC(C3)C1)C2 (stereo not given) was read as Exocytosis inh 2.1, Myeloid diff 2 inactive, EBI2 block 53.7*, MC4R ag barr 5.5, MC4R antag cAMP 11.0, EBI2 antag conf 13.0, EBI2 agonist -1.5 and bGal counter -16.0.
Screening CC(C)c1ccc(S(=O)(=O)N2CCN(C(=O)C3CCN(C(=O)c4ccc(F)cc4)CC3)CC2)cc1 returned Exocytosis inh -0.8, Myeloid diff 2 inactive, EBI2 block 19.7, MC4R ag barr -0.6 and MC4R antag cAMP -4.0.
`CCOC(=O)c1ccc(S(=O)(=O)N2CCN(C(=O)c3cc(=O)c4ccccc4o3)CC2)cc1` gave Exocytosis inh -2.4, Myeloid diff 2 inactive, EBI2 block 59.8*, MC4R ag barr -3.6, MC4R antag cAMP 9.8, EBI2 antag conf 27.0, EBI2 agonist 0.2 and bGal counter 6.7.
CCOc1ccccc1NC(=O)CN(c1ccc(Cl)cc1)S(C)(=O)=O was read as Exocytosis inh -11.1, Myeloid diff 2 inactive, EBI2 block -11.2, MC4R ag barr 1.6 and MC4R antag cAMP 23.1.
COc1ccccc1NC(=O)c1cc2c(cc1Cl)N1CCCCCC1=NS2(=O)=O was read as Exocytosis inh 29.3, Myeloid diff 2 inactive, EBI2 block -5.8, MC4R ag barr -2.3 and MC4R antag cAMP 9.0.
O=C(O)c1cccnc1SC1CC(=O)N(c2ccccc2)C1=O (stereo not given) was read as Exocytosis inh 0.3, Myeloid diff 2 inactive, EBI2 block -2.4, MC4R ag barr -1.4 and MC4R antag cAMP 7.3.
`O=C(O)c1ccc(C(=O)Nc2cccc3ccccc23)c(C(=O)O)c1` gave Exocytosis inh 12.5, Myeloid diff 2 inactive, EBI2 block 3.7, MC4R ag barr -1.4 and MC4R antag cAMP 12.2.
`CC(NC(=O)/C=C/c1ccc(Br)cc1)c1ccccc1` (stereo not given) gave Exocytosis inh -0.2, Myeloid diff 2 inactive, EBI2 block 44.4*, MC4R ag barr 0.1, MC4R antag cAMP -0.1, EBI2 antag conf 23.9, EBI2 agonist -0.9 and bGal counter -14.3.
For CCn1c(O)c(N=NC(=O)CNC(=O)c2cccnc2)c2ccccc21 the results were Exocytosis inh 1.2, Myeloid diff 2 inactive, EBI2 block -9.9, MC4R ag barr 0.4 and MC4R antag cAMP -16.5.
`CCOc1ccc(S(=O)(=O)N2CCN(C(=O)c3cc4ccccc4o3)CC2)cc1` gave Exocytosis inh 7.1, Myeloid diff 2 inactive, EBI2 block 85.9*, MC4R ag barr -3.2, MC4R antag cAMP -2.7, EBI2 antag conf 56.5*, EBI2 agonist 1.7 and bGal counter 9.4.
Screening COc1ccc(CCNC(=O)/C=C/c2cc(OC)c(OC)c(OC)c2)cc1OC returned Exocytosis inh -3.1, Myeloid diff 2 inactive, EBI2 block 37.5*, MC4R ag barr 1.8, MC4R antag cAMP 10.9, EBI2 antag conf 18.0, EBI2 agonist 1.0 and bGal counter 10.9.
